Molecules are shown by their SMILES. Residues, ends and D or L forms follow the SMILES beside them.

Experiment [1] deals with Aorta. Briefly: Scavenging activity against nitric oxide radical generation in Wistar rat aortic strips cells assessed as inhibition of acetylcholine-induced vasorelaxation at 0.1 umol/L.
Experiment [2] has as its system Aorta. Kind of experiment: Scavenging activity against nitric oxide radical generation in Wistar rat aortic strips cells assessed as inhibition of acetylcholine-induced vasorelaxation at 1 umol/L. Format: functional, tissue-based. The method, boiled down:
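Rat aortic strips in 37 °C oxygenated (95% O2/5% CO2) Krebs, pH 7.4, on tension transducers. Precontracted with noradrenaline (final 10^-9 mol/L), washed, stabilized 30 min, recontracted; at peak, compound in water (final 10^-6 mol/L) or NS added, then ACh (final 10^-6 mol/L). Percent inhibition of ACh-induced relaxation recorded.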

The test system of experiment [3] is Aorta. Briefly: Scavenging activity against nitric oxide radical generation in Wistar rat aortic strips cells assessed as inhibition of acetylcholine-induced vasorelaxation at 0.01 umol/L.
The species entered for experiment [4] is Rattus norvegicus. Kind of experiment: Antithrombotic effect in Wistar rat assessed as reduction in dry thrombus mass at 5 umol/L. Format: functional. The method, boiled down: (§1)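 Male Wistar rats 250-300 g, sodium pentobarbital 80.0 mg/kg ip; arteriovenous shunt (polyethylene tube with weighed 6 cm thread, sodium heparin 50 IU/mL in NS) from right carotid to left jugular vein. Compound dissolved in NS just before use, kept on ice, injected via tube; NS vehicle. Blood flowed 15 min; wet thrombus weighed, dry weight after 2 weeks in desiccator.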

For experiment [5], the species on record is Rattus norvegicus. Kind of experiment: Antithrombotic effect in Wistar rat assessed as reduction in wet thrombus mass at 5 umol/L. Format: functional. In short, it runs like this:
as §1

The test system of experiment [6] is PC-12. Briefly: Scavenging activity against hydrogen peroxide radical generation in rat PC12 cells assessed as cell survival by MTT assay. The class given is functional, cell-based. In short, it runs like this: (§2)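 PC12 cells in DMEM with 10% heat-inactivated horse serum, 5% FBS, 1.0 mM pyruvate, penicillin/streptomycin, 37 °C, 5% CO2; seeded 20,000/well on poly-L-lysine, 24 h attachment. Pretreated 1 h with 12.5–200 µM. Insult: 2 mM SNP 2 h (NO), 1 mM H2O2 1 h, or 1 mM H2O2/30 µM Fe(II) 1 h (•OH). For SNP, fresh media then 14 h culture. Survival by MTT; EC50 (µM).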
For orientation: Tetrazolium dyes change colour on reduction, which living cells bring about.

For experiment [7], the system named is PC-12. Briefly: Scavenging activity against nitric oxide radical generation in rat PC12 cells assessed as cell survival by MTT assay. Format: functional, cell-based. In short, it runs like this: as §2
The test system of experiment [8] is PC-12. Kind of experiment: Scavenging activity against […] generation in rat PC12 cells assessed as cell survival by MTT assay. The class given is functional, cell-based. The method, boiled down:
as §2

Experiment [9] relates to Rattus norvegicus. Briefly: Reduction in infarct size in ischemia reperfusion Wistar rat model assessed as infarct size over risk zone at 10 mg/kg. The class given is functional. More on the design: scale not given: the % may be the effect or the level left. In short, it runs like this: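 Male Wistar rats 250-300 g, pentobarbital 80.0 mg/kg ip; left coronary artery occluded 30 min by snare, then 120 min reperfusion. Compound 10 mg/kg in DMSO–0.9% NaCl (1:103 v/v) infused transjugularly 15 min before occlusion. Ventricular 1 mm slices stained with 1% TTC 15 min at 37 °C, with Evans blue for area at risk; infarct/risk zone %, n = 8, mean ± SE, t-test.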

Experiment [10] is filed under the species Rattus norvegicus. Kind of experiment: Protective effect in sham ischemia reperfusion Wistar rat model assessed as malondialdehyde per mg of protein. The class given is functional.
For experiment [11], the species on record is Rattus norvegicus. Briefly: Protective effect in ischemia reperfusion Wistar rat model assessed as malondialdehyde per mg of protein. The class given is functional.

Consider `COc1cc(C2N[C@H](C(=O)NN(CCCNC(=N)N)CC(=O)NCC(=O)N[C@H](CC(=O)O)C(=O)N[C@H](C(=O)O)C(C)C)Cc3c2[nH]c2ccccc32)cc(OC)c1O` (stereo partly drawn), for which the inhibition in the experiment with Aorta [1] worked out at 75.3%; with Aorta [2], 97.2%; in the experiment on Aorta [3] it was 28.3%.
As for `CC(C)[C@H](NC(=O)[C@H](CC(=O)O)NC(=O)CNNC(=O)[C@@H](N)CCCNC(=N)N)C(=O)O`, the Activity in the experiment filed under Rattus norvegicus [4] stood at 7.05 mg; in the experiment listed under Rattus norvegicus [5], 34.98 mg.
`COc1cc(C2N[C@H](C(=O)N[C@@H](CCCNC(=N)N)C(=O)NNCC(=O)N[C@@H](CC(=O)O)C(=O)N[C@H](C(=O)O)C(C)C)Cc3c2[nH]c2ccccc32)cc(OC)c1O` (stereo partly drawn) [listing 1 of 2 here]: the values for the Activity in the experiment listed under Rattus norvegicus [4] and in the experiment filed under Rattus norvegicus [5] were 3.79 mg and 24.54 mg, respectively.
As to `COc1cc(C2N[C@H](C(=O)N[C@@H](CCCNC(=N)N)C(=O)NNCC(=O)N[C@@H](CC(=O)O)C(=O)N[C@H](C(=O)O)C(C)C)Cc3c2[nH]c2ccccc32)cc(OC)c1O` (stereo partly drawn) [listing 2 of 2 here], the values for the EC50 with PC-12 [6], in the experiment on PC-12 [7] and with PC-12 [8] were 41.2 µM, 91.2 µM and 90.3 µM, respectively.
For `COc1cc(C2N[C@H](C(=O)NN(CCCNC(=N)N)CC(=O)NCC(=O)N[C@@H](CC(=O)O)C(=O)N[C@H](C(=O)O)C(C)C)Cc3c2[nH]c2ccccc32)cc(OC)c1O` (stereo partly drawn) [listing 1 of 2 here], the Activity in the experiment on Rattus norvegicus [9] amounted to 35%; in the experiment listed under Rattus norvegicus [10] it was 2.52 nmol/mg; in the experiment listed under Rattus norvegicus [4] it was 2.23 mg; in the experiment filed under Rattus norvegicus [5], 21.05 mg; in the experiment filed under Rattus norvegicus [11] it was 2.91 nmol/mg.
With `CC(C)[C@H](NC(=O)[C@H](CC(=O)O)NC(=O)CNC(=O)[C@@H](N)CCCNC(=N)N)C(=O)O` (H-RGDV-OH), the figures for the Activity in the experiment listed under Rattus norvegicus [4] and in the experiment listed under Rattus norvegicus [5] were 6.78 mg and 35.75 mg, respectively.
For `COc1cc(C2N[C@H](C(=O)NN(CCCNC(=N)N)CC(=O)NCC(=O)N[C@@H](CC(=O)O)C(=O)N[C@H](C(=O)O)C(C)C)Cc3c2[nH]c2ccccc32)cc(OC)c1O` (stereo partly drawn) [listing 2 of 2 here], the EC50 with PC-12 [6] worked out at 75.4 µM; in the experiment on PC-12 [7] it was 96.5 µM; in the experiment with PC-12 [8], 95.1 µM.
`CC(C)[C@H](NC(=O)[C@H](CC(=O)O)NC(=O)CNC(=O)CN(N)CCCNC(=N)N)C(=O)O`: the Activity in the experiment listed under Rattus norvegicus [4] was 4.39 mg; in the experiment filed under Rattus norvegicus [5], 27.04 mg.
As to `COc1cc(C2N[C@H](C(=O)N[C@@H](CCCNC(=N)N)C(=O)NNCC(=O)N[C@H](CC(=O)O)C(=O)N[C@H](C(=O)O)C(C)C)Cc3c2[nH]c2ccccc32)cc(OC)c1O` (stereo partly drawn), the figures for the inhibition with Aorta [1], in the experiment with Aorta [2] and with Aorta [3] were 71%, 95.8% and 14.1%, respectively.
With `CC(C)[C@H](NC(=O)CN(CC(=O)O)NC(=O)CNC(=O)[C@@H](N)CCCNC(=N)N)C(=O)O`, the Activity in the experiment listed under Rattus norvegicus [4] came out at 7.83 mg; in the experiment listed under Rattus norvegicus [5] it was 41.8 mg.
As for `COc1cc(C2N[C@H](C(=O)N[C@@H](CCCNC(=N)N)C(=O)NCC(=O)NN(CC(=O)O)CC(=O)N[C@H](C(=O)O)C(C)C)Cc3c2[nH]c2ccccc32)cc(OC)c1O` (stereo partly drawn), the inhibition in the experiment on Aorta [1] was found to be 63.7%; with Aorta [2], 90.1%; in the experiment on Aorta [3] it was 13%. Besides, the EC50 was 45.7 µM with PC-12 [6], 90.2 µM with PC-12 [7] and 93.2 µM in the experiment with PC-12 [8]. In addition, the Activity in the experiment listed under Rattus norvegicus [4] is 4.85 mg; in the experiment listed under Rattus norvegicus [5], 25.46 mg.
For the compound `COc1cc(C2N[C@H](C(=O)O)Cc3c2[nH]c2ccccc32)cc(OC)c1O` (stereo partly drawn), the inhibition in the experiment with Aorta [1] was determined as 55.3%; in the experiment on Aorta [2], 81%; with Aorta [3] it was 10.8%. The EC50 was determined as 34.5 µM in the experiment on PC-12 [6], 88.4 µM in the experiment with PC-12 [7] and 85.9 µM in the experiment with PC-12 [8]. Moreover, the figures for the Activity in the experiment listed under Rattus norvegicus [4] and in the experiment listed under Rattus norvegicus [5] were 8.03 mg and 44.01 mg, respectively.

A word on the inhibition: it is how much of the control response was suppressed. Usually EC50 stands for the midpoint of the concentration-response curve.

Source of the values: ChEMBL document CHEMBL1137490, “Design, synthesis and cardioprotective effect of a new class of dual-acting agents: phenolic tetrahydro-beta-carboline RGD peptidomimetic conjugates” (Bioorg Med Chem, 2007).
